Experimental data from ChEMBL document CHEMBL3414565, “Discovery of novel AHLs as potent antiproliferative agents” (Eur J Med Chem, 2015).

How the values were obtained:
[1] = test system: MCF7; experiment: Induction of apoptosis in human MCF7 cells assessed as early apoptotic cells at 8 uM after 24 hrs by annexin V-FITC/propidium iodide staining-based flow cytometry (reference value: 4.5%); type: functional
In short: (§1)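 MCF-7 cells were plated at 5.0 × 10^6 cells/mL and held 12 or 24 h at 37 °C. Exponentially growing cells then received complete medium (blank) or compound at 0, 2, 4 or 8 for 12 or 24 h. Harvested cells were stained with Annexin V-FITC/PI and analysed by flow cytometry. Quadrants were scored as live, early apoptotic (annexin+/PI−), late apoptotic (double positive) and damaged (PI+ only).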

[2] = test system: MCF7; experiment: Induction of apoptosis in human MCF7 cells after 12 to 24 hrs by annexin V-FITC/propidium iodide staining-based flow cytometry; type: functional, cell-based; in short: as §1
[3] = test system: MGC-803; experiment: Cytotoxicity against human MGC803 cells after 72 hrs by MTT assay; type: functional, cell-based; settings: MGC-803, 72 h
In short: (§2)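 Cells were grown in RPMI1640 and seeded at 5 × 10^3 cells/well, then left 24 h at 37 °C. Medium was replaced with fresh medium holding a range of compound concentrations, from 10 mM DMSO stocks with final DMSO at most 0.1%. Exposure lasted 72 h. MTT (5 mg/mL) was added for 4 h at 37 °C, formazan was dissolved in DMSO and A570 was read. IC50 came from dose-response curves as mean ± SD of three independent experiments.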

[4] = test system: MCF7; experiment: Induction of apoptosis in human MCF7 cells assessed as early apoptotic cells at 2 uM after 24 hrs by annexin V-FITC/propidium iodide staining-based flow cytometry (reference value: 4.5%); type: functional; in short: as §1
[5] = test system: MCF7; experiment: Cell cycle arrest in human MCF7 cells assessed as accumulation at S phase at 4 uM after 24 hrs by propidium iodide staining-based flow cytometry (reference value: 40.08%); type: functional
[6] = test system: MCF7; experiment: Cell cycle arrest in human MCF7 cells assessed as accumulation at G1/G0 phase at 2 uM after 12 hrs by propidium iodide staining-based flow cytometry (reference value: 60.51%); type: functional
[7] = test system: HEK293; experiment: Cytotoxicity against human HEK293 cells after 72 hrs by MTT assay; type: cell-based; settings: HEK293, 72 h
[8] = test system: MCF7; experiment: Cell cycle arrest in human MCF7 cells assessed as accumulation at G1/G0 phase at 8 uM after 12 hrs by propidium iodide staining-based flow cytometry (reference value: 60.51%); type: functional
[9] = test system: MCF7; experiment: Induction of apoptosis in human MCF7 cells assessed as early apoptotic cells at 4 uM after 12 hrs by annexin V-FITC/propidium iodide staining-based flow cytometry (reference value: 7.2%); type: functional; in short: as §1
[10] = test system: MCF7; experiment: Induction of apoptosis in human MCF7 cells assessed as necrotic cells at 2 uM after 12 hrs by annexin V-FITC/propidium iodide staining-based flow cytometry (reference value: 4.7%); type: functional; in short: as §1
[11] = test system: MCF7; experiment: Induction of apoptosis in human MCF7 cells assessed as viable cells at 8 uM after 24 hrs by annexin V-FITC/propidium iodide staining-based flow cytometry (reference value: 87.1%); type: functional; settings: MCF7, 24 h, read-out: Activity
[12] = test system: MCF7; experiment: Induction of apoptosis in human MCF7 cells assessed as late apoptotic cells at 8 uM after 12 hrs by annexin V-FITC/propidium iodide staining-based flow cytometry (reference value: 2.7%); type: functional; in short: as §1
[13] = test system: MCF7; experiment: Induction of apoptosis in human MCF7 cells assessed as necrotic cells at 8 uM after 12 hrs by annexin V-FITC/propidium iodide staining-based flow cytometry (reference value: 4.7%); type: functional; in short: as §1
[14] = test system: MCF7; experiment: Induction of apoptosis in human MCF7 cells assessed as viable cells at 4 uM after 12 hrs by annexin V-FITC/propidium iodide staining-based flow cytometry (reference value: 85.4%); type: functional; settings: MCF7, 12 h, read-out: Activity; in short: as §1
[15] = test system: MCF7; experiment: Cell cycle arrest in human MCF7 cells assessed as accumulation at G1/G0 phase at 4 uM after 24 hrs by propidium iodide staining-based flow cytometry (reference value: 46.77%); type: functional
[16] = test system: MCF7; experiment: Cell cycle arrest in human MCF7 cells assessed as accumulation at G2/M phase at 2 uM after 12 hrs by propidium iodide staining-based flow cytometry (reference value: 16.53%); type: functional
[17] = test system: MCF7; experiment: Cell cycle arrest in human MCF7 cells assessed as accumulation at S phase at 8 uM after 24 hrs by propidium iodide staining-based flow cytometry (reference value: 40.08%); type: functional
[18] = test system: MCF7; experiment: Induction of apoptosis in human MCF7 cells assessed as early apoptotic cells at 4 uM after 24 hrs by annexin V-FITC/propidium iodide staining-based flow cytometry (reference value: 4.5%); type: functional; in short: as §1
[19] = test system: MCF7; experiment: Cell cycle arrest in human MCF7 cells assessed as accumulation at G2/M phase after 12 to 24 hrs by propidium iodide staining-based flow cytometry; type: functional
[20] = test system: MCF7; experiment: Induction of apoptosis in human MCF7 cells assessed as necrotic cells at 8 uM after 24 hrs by annexin V-FITC/propidium iodide staining-based flow cytometry (reference value: 6.2%); type: functional; in short: as §1
[21] = test system: MCF7; experiment: Induction of apoptosis in human MCF7 cells assessed as viable cells at 4 uM after 24 hrs by annexin V-FITC/propidium iodide staining-based flow cytometry (reference value: 87.1%); type: functional; settings: MCF7, 24 h, read-out: Activity; in short: as §1
[22] = test system: MCF7; experiment: Cell cycle arrest in human MCF7 cells assessed as accumulation at G2/M phase at 8 uM after 24 hrs by propidium iodide staining-based flow cytometry (reference value: 16.27%); type: functional
[23] = test system: MCF7; experiment: Cell cycle arrest in human MCF7 cells assessed as accumulation at G2/M phase at 8 uM after 12 hrs by propidium iodide staining-based flow cytometry (reference value: 16.53%); type: functional
[24] = test system: MCF7; experiment: Induction of apoptosis in human MCF7 cells assessed as necrotic cells at 4 uM after 24 hrs by annexin V-FITC/propidium iodide staining-based flow cytometry (reference value: 6.2%); type: functional; in short: as §1
[25] = test system: MCF7; experiment: Cell cycle arrest in human MCF7 cells assessed as accumulation at S phase at 2 uM after 12 hrs by propidium iodide staining-based flow cytometry (reference value: 26.65%); type: functional
[26] = Cytotoxicity against human GES-1 cells after 72 hrs by MTT assay; type: cell-based; settings: GES1, 72 h
[27] = test system: MCF7; experiment: Induction of apoptosis in human MCF7 cells assessed as early apoptotic cells at 8 uM after 12 hrs by annexin V-FITC/propidium iodide staining-based flow cytometry (reference value: 7.2%); type: functional; in short: as §1
[28] = test system: MCF7; experiment: Induction of apoptosis in human MCF7 cells at 2 to 8 uM by annexin V-FITC/propidium iodide staining-based flow cytometry; type: functional, cell-based; settings: TDE = time-dependent effect
[29] = test system: MCF7; experiment: Induction of apoptosis in human MCF7 cells assessed as necrotic cells at 4 uM after 12 hrs by annexin V-FITC/propidium iodide staining-based flow cytometry (reference value: 4.7%); type: functional; in short: as §1
[30] = Cytotoxicity against human EC9706 cells after 72 hrs by MTT assay; type: functional, cell-based; settings: EC9706, 72 h; in short: as §2
[31] = test system: MCF7; experiment: Induction of apoptosis in human MCF7 cells assessed as late apoptotic cells at 8 uM after 24 hrs by annexin V-FITC/propidium iodide staining-based flow cytometry (reference value: 2.1%); type: functional; in short: as §1
[32] = test system: MCF7; experiment: Induction of apoptosis in human MCF7 cells assessed as late apoptotic cells at 4 uM after 24 hrs by annexin V-FITC/propidium iodide staining-based flow cytometry (reference value: 2.1%); type: functional; in short: as §1
[33] = test system: MCF7; experiment: Induction of apoptosis in human MCF7 cells assessed as viable cells at 2 uM after 12 hrs by annexin V-FITC/propidium iodide staining-based flow cytometry (reference value: 85.4%); type: functional; settings: MCF7, 12 h, read-out: Activity; in short: as §1

Question: What does the source list for `O=C(CSC(=S)N[C@H]1CCOC1=O)Nc1ccc(C(=O)/C=C/c2ccccc2Cl)cc1`?
Answer: Activity [1]: 43.2%; Activity [2]: Dose-dependent effect; IC50 [3]: 12.3 µM; Activity [4]: 16.4%; Activity [5]: 20.43%; Activity [6]: 67.5%; IC50 [7]: 21.1 µM; Activity [8]: 46.48%; Activity [9]: 14.7%; Activity [10]: 4.9%; viability at 8 µM [11]: 46%; Activity [12]: 1.6%; Activity [13]: 3.5%; viability at 4 µM [14]: 77.9%; Activity [15]: 39.43%; Activity [16]: 18.26%; Activity [17]: 33.39%; Activity [18]: 23.6%; Activity [19]: Dose-dependent effect; Activity [20]: 4.8%; viability at 4 µM [21]: 69.3%; Activity [22]: 63.06%; Activity [23]: 33.6%; Activity [24]: 4.1%; Activity [25]: 23.92%; IC50 [26]: 23.5 µM; Activity [27]: 19%; Activity [28]: tde; Activity [29]: 5.6%; IC50 [30]: 34.1 µM; Activity [31]: 6.1%; Activity [32]: 3%; viability at 2 µM [33]: 82.1%
